Laboratory results as given in ChEMBL document CHEMBL1255202, “Polyamine conjugation of curcumin analogues toward the discovery of mitochondria-directed neuroprotective agents” (J Med Chem, 2010).
Calls of active or inactive are those of the source. The calls are words filed in the database; no cut-off is given here.

Assays:
[1] = organism: Bos taurus; assay: Antioxidant activity in bovine heart mitochondria assessed as reduction of antimycin A-induced ROS production at 10 uM by fluorescence plate reader analysis; type: functional
Outline: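 Submitochondrial particles were given NADH as substrate, and ROS production was induced with 2 μM antimycin A. Compounds were tested at 10 μM, with 1.8 μM mucidin as negative control. ROS were detected with the fluorogenic probe DCFDA.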

[2] = Antioxidant activity in human fibroblasts assessed as reduction of tert-butyl hydroperoxide-induced ROS production at 10 uM treated 24 hrs before tert-butyl hydroperoxide challenge measured after 30 mins by fluorescence plate reader analysis; type: functional, Fibroblast; design: scale not given: the % may be the effect or the level left
[3] = tested on: Caco-2; assay: Antiproliferative activity against human Caco-2 cells after 72 hrs by MTT assay; type: functional, cell-based; settings: Caco-2, 72 h
Outline: (§1)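 Cells were incubated 72 h with compound at 0.1-30 μM, and proliferation was measured by MTT. IC50 is the concentration giving 50% inhibition of proliferation, reported as the mean of two independent experiments.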

[4] = tested on: SH-SY5Y; assay: Antiproliferative activity against human SH-SY5Y cells after 72 hrs by MTT assay; type: functional, cell-based; outline: as §1
[5] = tested on: C6; assay: Antiproliferative activity against rat C6 cells after 72 hrs by MTT assay; type: functional, cell-based; settings: C6, 72 h; outline: as §1
[6] = Antiproliferative activity against mouse HT22 cells after 72 hrs by MTT assay; type: cell-based; settings: HT-22, 72 h; outline: as §1
[7] = tested on: HaCaT; assay: Antiproliferative activity against human HaCaT cells after 72 hrs by MTT assay; type: cell-based; outline: as §1
[8] = tested on: Caco-2; assay: Antiproliferative activity against human Caco-2 cells at 10 uM after 72 hrs by MTT assay; type: functional
Outline: (§2)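 Proliferation was measured by MTT after 72 h exposure to compound (range 0.1-30 μM, with the 10 μM point reported). Results are expressed as percent of control cells, as the mean of two independent experiments.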

[9] = tested on: SH-SY5Y; assay: Antiproliferative activity against human SH-SY5Y cells at 10 uM after 72 hrs by MTT assay; type: functional; outline: as §2
[10] = tested on: C6; assay: Antiproliferative activity against rat C6 cells at 10 uM after 72 hrs by MTT assay; type: functional; outline: as §2
[11] = Antiproliferative activity against mouse HT22 cells at 10 uM after 72 hrs by MTT assay; type: cell-based; settings: ht-22, 72 h; outline: as §2
[12] = tested on: HaCaT; assay: Antiproliferative activity against human HaCaT cells at 10 uM after 72 hrs by MTT assay; type: cell-based; outline: as §2
[13] = tested on: T67; assay: Antiproliferative activity against human T67 cells at 10 uM after 72 hrs by MTT assay; type: functional, cell-based
[14] = target: T1, Heme oxygenase 1 (Bos taurus) (UniProt Q5E9F2); assay: Activation of heme oxygenase-1 in BAEC at 10 uM after 6 hrs
T1 sequence (whole entry): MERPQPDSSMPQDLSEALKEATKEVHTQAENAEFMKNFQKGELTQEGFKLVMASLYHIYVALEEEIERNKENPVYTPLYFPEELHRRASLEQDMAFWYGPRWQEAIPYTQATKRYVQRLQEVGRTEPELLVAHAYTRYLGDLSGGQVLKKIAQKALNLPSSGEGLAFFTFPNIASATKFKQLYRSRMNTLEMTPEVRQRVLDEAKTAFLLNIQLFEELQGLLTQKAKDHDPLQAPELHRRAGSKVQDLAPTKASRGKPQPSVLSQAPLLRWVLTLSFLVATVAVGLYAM
Outline: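 HO-1 activity measured in bovine aortic endothelial cells exposed to 10 μM compound for 6 h. Control cells received medium alone. Activity is reported as (pmol bilirubin/mg protein)/h, averaged over three independent experiments.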

[15] = Cellular uptake in human T67 cells at 10 uM after 30 mins by fluorescence microscopic analysis; type: ADME, cell-based; settings: t67, 0.5 h
Outline: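 T67 glioma cells were pretreated with 10 μM fluorescent probe plus 1 mg/mL oligomycin. Images were taken by inverted fluorescence microscopy after 30 min of incubation, with or without 20 μM CCCP uncoupler to test dependence on mitochondrial potential.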

[16] = Cellular uptake in human T67 cells at 10 uM after 30 mins by fluorescence microscopic analysis in presence of mitochondrial uncoupler carbonyl cyanide m-chlorophenyl-hydrazone; type: ADME, cell-based; settings: t67, 0.5 h
Outline: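 T67 glioma cells were pretreated with 10 μM of the fluorescent test compound plus 1 mg/mL oligomycin, an ATP-synthase inhibitor, with 20 μM CCCP uncoupler added. Images were taken by inverted fluorescence microscopy after 30 min of incubation.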

Compound | Activity [1] | Activity [2] [%] | IC50 [3] [µM] | IC50 [4] [µM] | IC50 [5] [µM] | IC50 [6] [µM] | IC50 [7] [µM] | Activity [8] [%] | Activity [9] [%] | Activity [10] [%] | Activity [11] [%] | Activity [12] [%] | Activity [13] | Activity [14] | Drug uptake [15] | Drug uptake [16]
CCOc1cc(/C=C2\CN(C(=O)CCC(=O)NCCCNCCCN)C/C(=C\c3ccc(O)c(OCC)c3)C2=O)ccc1O | Active | 45 | 16.2 | 14.6 | 14.5 | 18.9 | 15.5 | – | – | – | – | – | – | – | – | –
COc1cc(/C=C/C(=O)CC(=O)/C=C/c2ccc(O)c(OC)c2)ccc1O [CURCUMIN] | – | – | 15 | 12.8 | 16.1 | 20.4 | 21.9 | – | – | – | – | – | – | – | – | –
COc1cc(/C=C2\CN(C(=O)CCC(=O)NCCCNCCCCNCCCN)C/C(=C\c3ccc(O)c(OC)c3)C2=O)ccc1O | Active | 45 | 11.9 | 14.2 | 13.9 | 19.8 | 15.6 | 40 | 40 | 40 | 10 | 10 | – | – | – | –
CCOc1cc(/C=C2\CN(C(=O)CCC(=O)NCCCNCCCCNCCCN)C/C(=C\c3ccc(O)c(OCC)c3)C2=O)ccc1O | Active | 38 | 14.4 | 20.8 | 14.2 | 18.4 | 15.7 | – | – | – | – | – | – | – | – | –
CCCCCC[C@H]1C(=O)O[C@H](C)[C@H](NC(=O)c2cccc(NC=O)c2O)C(=O)O[C@@H](C)[C@@H]1OC(=O)CC(C)C | inactive | – | – | – | – | – | – | – | – | – | – | – | – | – | – | –
COc1cc(/C=C2\CNC/C(=C\c3ccc(O)c(OC)c3)C2=O)ccc1O | inactive | – | 0.2 | 2.1 | 3.9 | 3.1 | 3 | – | – | – | – | – | Active | Active | – | –
COc1cc(/C=C2\CN(C(=O)CCC(=O)N(CCCNCCCCNCCCN)Cc3ccc(-c4nc5ccccc5s4)cc3)C/C(=C\c3ccc(O)c(OC)c3)C2=O)ccc1O | – | – | – | – | – | – | – | – | – | – | – | – | – | – | Active | Not Active
COc1cc(/C=C2\CN(C(=O)CCC(=O)NCCCNCCCN)C/C(=C\c3ccc(O)c(OC)c3)C2=O)ccc1O | Active | 40 | 16.5 | 17.8 | 19.9 | 24.5 | 17.7 | – | – | – | – | – | – | – | – | –
